In ChEMBL document CHEMBL1142527, “Tricyclic [1,2,4]triazine 1,4-dioxides as hypoxia selective cytotoxins” (J Med Chem, 2008):

Columns and labels:
HT-29 [1] = assay: Drug metabolism in human HT-29 cells assessed as amount of drug metabolized for one log of cell kill at their CT10 concentration for 1 hr; type: ADME, cell-based; conditions: ht-29, 1 h
How it was run: (§1)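 Stirred single-cell suspensions of anoxic HT29 cells are exposed for 3 h at a drug concentration giving roughly one log kill by 1 h. Clonogenic survival is followed, and extracellular drug is monitored by HPLC. Concentration-time data are fitted for the apparent first-order metabolic rate constant k_met, scaled to MCL cell density. CT₁₀ and M₁₀ (drug metabolized at 10% survival) are interpolated from the fitted PK/PD model.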

HT-29 [2] = assay: Cytotoxicity against human HT-29 cells assessed as AUC-time curve providing 10% surviving fraction by clonogenic assay; type: functional
HT-29 [3] = assay: Metabolic stability in human HT-29 multicellular layer assessed as apparent first-order rate constant under anoxic condition; type: ADME, cell-based; how it was run: as §1
SiHa [4] = assay: Hypoxic cytotoxicity ratio, ratio of aerobic IC50 to anoxic IC50 for human SiHa cells; type: functional
SiHa [5] = assay: Cytotoxicity against human SiHa cells after 4 hrs under strict hypoxic condition; type: functional, cell-based; conditions: Homo sapiens, SiHa, 4 h
HT-29 [6] = assay: Cytotoxicity against human HT-29 cells after 4 hrs under strict hypoxic condition; type: functional, cell-based; conditions: Homo sapiens, HT-29, 4 h
HT-29 [7] = assay: Hypoxic cytotoxicity ratio, ratio of aerobic IC50 to anoxic IC50 for human HT-29 cells; type: functional
[8] = Solubility at 22 degC in culture medium in presence of 5% fetal calf serum; type: physicochemical
How it was run: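 Solubility of the HCl salts is determined in culture medium containing 5% fetal calf serum at 22 °C.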

[9] = culture medium with 5% fetal calf serum, read-out: solubility

Q: Which Activity (HT-29 [1]) does the source give for `[O-][n+]1nc(NCCCN2CCOCC2)[n+]([O-])c2cc3c(cc21)CCO3` here?
A: 2155 µM

Q: And the Activity (HT-29 [2])?
A: 82.1 µM·h

Q: What about the Activity (HT-29 [3]) of the same compound?
A: 0.23 min⁻¹

Q: And the “Ratio IC50” value (SiHa [4])?
A: 14

Q: What about the IC50 (SiHa [5]) of the same compound?
A: 29 µM

Q: And the IC50 (HT-29 [6])?
A: 49 µM

Q: And the “Ratio IC50” value (HT-29 [7])?
A: 6

Q: What about the solubility [8, 9] of the same compound?
A: 46 mM

Q: Which results are given for `CC1Cc2cc3c(cc2C1)[n+]([O-])c(CCCO)n[n+]3[O-]` (centres undefined)?
A: Activity (HT-29 [1]): 2394 µM; Activity (HT-29 [2]): 85.3 µM·h; Activity (HT-29 [3]): 0.24 min⁻¹; Ratio IC50 (SiHa [4]): 104; IC50 (SiHa [5]): 8 µM; IC50 (HT-29 [6]): 13 µM; Ratio IC50 (HT-29 [7]): 80; solubility [8, 9]: 10 mM

Q: With `CC1Cc2cc3c(cc2C1)[n+]([O-])c(CCCN1CCOCC1)n[n+]3[O-]` (centres undefined) as the compound, how does the Activity (HT-29 [1]) read?
A: 2059 µM

Q: What about the Activity (HT-29 [3]) of the same compound?
A: 0.96 min⁻¹

Q: And the solubility [8, 9]?
A: 36 mM

Q: Which Activity (HT-29 [1]) does the source give for `CN(C)CCNc1n[n+]([O-])c2c3c(ccc2[n+]1[O-])CCCC3` here?
A: 4223 µM

Q: And the Activity (HT-29 [2])?
A: 19.5 µM·h

Q: What about the Activity (HT-29 [3]) of the same compound?
A: 1.78 min⁻¹

Q: What about the “Ratio IC50” value (SiHa [4]) of the same compound?
A: 64

Q: And the IC50 (SiHa [5])?
A: 1 µM

Q: What about the IC50 (HT-29 [6]) of the same compound?
A: 3.4 µM

Q: And the “Ratio IC50” value (HT-29 [7])?
A: 18

Q: And the solubility [8, 9]?
A: 47 mM

Q: What does the source list for `CN(C)CCNc1n[n+]([O-])c2cc3c(cc2[n+]1[O-])OCO3`?
A: Activity (HT-29 [1]; 1 h): 4310 µM; Activity (HT-29 [3]): 0.87 min⁻¹; solubility ([8]; serum): > 50 mM

Q: For `CCCN(CCC)CCNc1n[n+]([O-])c2c3c(ccc2[n+]1[O-])CCC3`, which Activity (HT-29 [1]) is on record?
A: 5626 µM

Q: What about the Activity (HT-29 [2]) of the same compound?
A: 66.3 µM·h

Q: And the Activity (HT-29 [3])?
A: 0.73 min⁻¹

Q: What about the “Ratio IC50” value (SiHa [4]) of the same compound?
A: 23

Q: And the IC50 (SiHa [5])?
A: 3.3 µM

Q: What about the IC50 (HT-29 [6]) of the same compound?
A: 12.4 µM

Q: What about the “Ratio IC50” value (HT-29 [7]) of the same compound?
A: 7

Q: What about the solubility [8, 9] of the same compound?
A: 40 mM

Q: What does the source list for `CCc1n[n+]([O-])c2cc3c(cc2[n+]1[O-])CC(CCN1CCOCC1)C3` (centres undefined)?
A: Activity (HT-29 [1]): 984 µM; Activity (HT-29 [2]): 15.8 µM·h; Activity (HT-29 [3]): 0.54 min⁻¹; Ratio IC50 (SiHa [4]): 84; IC50 (SiHa [5]): 1.3 µM; IC50 (HT-29 [6]): 3.6 µM; Ratio IC50 (HT-29 [7]): 36; solubility [8, 9]: > 51 mM

Q: For `CC1Cc2cc3c(cc2C1)[n+]([O-])c(NCCN(C)C)n[n+]3[O-]` (centres undefined), which Activity (HT-29 [1]) is on record?
A: 3057 µM

Q: What about the Activity (HT-29 [2]) of the same compound?
A: 23 µM·h

Q: What about the Activity (HT-29 [3]) of the same compound?
A: 1.49 min⁻¹

Q: What about the “Ratio IC50” value (SiHa [4]) of the same compound?
A: 97

Q: And the IC50 (SiHa [5])?
A: 1.4 µM

Q: What about the IC50 (HT-29 [6]) of the same compound?
A: 3.5 µM

Q: What about the “Ratio IC50” value (HT-29 [7]) of the same compound?
A: 54

Q: What about the solubility [8, 9] of the same compound?
A: > 49 mM

Q: Which “Ratio IC50” value (SiHa [4]) does the source give for `CCc1n[n+]([O-])c2cc3c(cc2[n+]1[O-])CN(C)CC3` here?
A: 6

Q: And the IC50 (SiHa [5])?
A: 3.1 µM

Q: What about the IC50 (HT-29 [6]) of the same compound?
A: 13.1 µM

Q: What about the “Ratio IC50” value (HT-29 [7]) of the same compound?
A: 2

Q: What about the solubility [8, 9] of the same compound?
A: > 47 mM

Q: For `CCN(CC)CCNc1n[n+]([O-])c2cc3c(cc2[n+]1[O-])OCC3`, which Activity (HT-29 [1]) is on record?
A: 1718 µM

Q: And the Activity (HT-29 [2])?
A: 58 µM·h

Q: What about the Activity (HT-29 [3]) of the same compound?
A: 0.26 min⁻¹

Q: What about the “Ratio IC50” value (SiHa [4]) of the same compound?
A: 122

Q: What about the IC50 (SiHa [5]) of the same compound?
A: 3.4 µM

Q: And the IC50 (HT-29 [6])?
A: 10 µM

Q: What about the “Ratio IC50” value (HT-29 [7]) of the same compound?
A: 113

Q: What about the solubility [8, 9] of the same compound?
A: 47 mM

Q: With `[O-][n+]1nc(NCCCN2CCOCC2)[n+]([O-])c2cc3c(cc21)CCC3` as the compound, how does the Activity (HT-29 [1]) read?
A: 1715 µM

Q: And the Activity (HT-29 [2])?
A: 76.2 µM·h

Q: What about the Activity (HT-29 [3]) of the same compound?
A: 0.19 min⁻¹

Q: And the “Ratio IC50” value (SiHa [4])?
A: 44

Q: And the IC50 (SiHa [5])?
A: 8.8 µM

Q: And the IC50 (HT-29 [6])?
A: 21.4 µM

Q: What about the “Ratio IC50” value (HT-29 [7]) of the same compound?
A: 20

Q: What about the solubility [8, 9] of the same compound?
A: 48 mM

Q: What does the source list for `[O-][n+]1nc(NCCCN2CCOCC2)[n+]([O-])c2cc3c(cc21)OCC3`?
A: Activity (HT-29 [1]): 2660 µM; Activity (HT-29 [2]): 116 µM·h; Activity (HT-29 [3]): 0.2 min⁻¹; Ratio IC50 (SiHa [4]): 28; IC50 (SiHa [5]): 3.4 µM; IC50 (HT-29 [6]): 22 µM; Ratio IC50 (HT-29 [7]): 8; solubility [8, 9]: > 49 mM

Q: Which results are given for `CCNc1n[n+]([O-])c2cc3c(cc2[n+]1[O-])CN(C)CC3`?
A: Ratio IC50 (SiHa [4]): 100; IC50 (SiHa [5]): 1.1 µM; IC50 (HT-29 [6]): 2.6 µM; Ratio IC50 (HT-29 [7]): 59; solubility [8, 9]: > 47 mM

Q: Which Activity (HT-29 [1]) does the source give for `CCN1Cc2cc3c(cc2C1)[n+]([O-])c(N)n[n+]3[O-]` here?
A: 2022 µM

Q: What about the Activity (HT-29 [2]) of the same compound?
A: 8.1 µM·h

Q: And the Activity (HT-29 [3])?
A: 2.2 min⁻¹

Q: What about the “Ratio IC50” value (SiHa [4]) of the same compound?
A: 80

Q: And the IC50 (SiHa [5])?
A: 0.8 µM

Q: And the IC50 (HT-29 [6])?
A: 1.5 µM

Q: What about the solubility [8, 9] of the same compound?
A: 6 mM

Q: What does the source list for `CCc1n[n+]([O-])c2cc3c(cc2[n+]1[O-])CC(CO)C3` (centres undefined)?
A: Activity (HT-29 [1]): 2096 µM; Activity (HT-29 [2]): 49.7 µM·h; Activity (HT-29 [3]): 0.47 min⁻¹; Ratio IC50 (SiHa [4]): 48; IC50 (SiHa [5]): 6.5 µM; IC50 (HT-29 [6]): 17 µM; Ratio IC50 (HT-29 [7]): 45; solubility [8, 9]: 5 mM

Q: For `[O-][n+]1nc(NCCCN2CCOCC2)[n+]([O-])c2ccc3c(c21)CCC3`, which Activity (HT-29 [1]) is on record?
A: 4108 µM

Q: And the Activity (HT-29 [2])?
A: 176.4 µM·h

Q: What about the Activity (HT-29 [3]) of the same compound?
A: 0.2 min⁻¹

Q: And the “Ratio IC50” value (SiHa [4])?
A: 33

Q: And the IC50 (SiHa [5])?
A: 13.9 µM

Q: And the IC50 (HT-29 [6])?
A: 38 µM

Q: What about the “Ratio IC50” value (HT-29 [7]) of the same compound?
A: 24

Q: What about the solubility [8, 9] of the same compound?
A: 46 mM

Q: For `[O-][n+]1nc(NCCN2CCCCC2)[n+]([O-])c2ccc3c(c21)CCC3`, which Activity (HT-29 [1]) is on record?
A: 5022 µM

Q: And the Activity (HT-29 [2])?
A: 27.2 µM·h

Q: What about the Activity (HT-29 [3]) of the same compound?
A: 1.6 min⁻¹

Q: What about the “Ratio IC50” value (SiHa [4]) of the same compound?
A: 51

Q: And the IC50 (SiHa [5])?
A: 1 µM

Q: And the IC50 (HT-29 [6])?
A: 4.9 µM

Q: What about the “Ratio IC50” value (HT-29 [7]) of the same compound?
A: 53

Q: What about the solubility [8, 9] of the same compound?
A: 36 mM
